From PMC4930114 (ACS infectious diseases, 2015)
Read-outs that look alike come from different tables or passages of the source.

Key:
[1] = target: ROP18 (Toxoplasma gondii, UniProt Q2PAY2); assay: biochemical
[2] = test system: P. falciparum 3D7 strain; conditions: 2 μM, 48 h; cited from earlier work
[3] = test system: P. falciparum Dd2 strain (a multidrug resistant strain); conditions: 2 μM, 48 h; cited from earlier work
[4] = test system: RAW 264.7 macrophages; assay: MTS-based cell growth assay; conditions: Mus musculus, RAW264.7, 48 h, read-out: EC50 growth inhibition (MTS)
[5] = test system: HepG2 hepatocarcinoma cells; conditions: 10 μM (48 h stated for compound 10); cited from earlier work
[6] = test system: RAW264.7 macrophages; assay: Phase contrast microscopy of host cell morphology; type: cell-based, mouse; conditions: 10 μM, in as little as 30 min; rounding up and vesiculation
[7] = test system: P. falciparum; conditions: 2 μM; cited from earlier work
[8] = test system: ROP18 function in T. gondii infected RAW macrophages (Irga6 recruitment to PVM); assay: Irga6; type: cell-based, Toxoplasma gondii; conditions: 10 μM; for proportion of Irga6 positive vacuoles, visual scoring, Δrop18 parasites: Δrop18, IFN-γ-activated RAW macrophages; for amount of Irga6 recruitment, quantitative immunofluorescence, Δrop18 parasites: Δrop18, vs DMSO vehicle
Procedure, shortened: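 RAW264.7 macrophages on coverslips (10^5/well) primed 24 h with 100 U/ml mouse IFNγ plus 1 ng/ml LPS. RH Δku80 tachyzoites (wild type or rop18-disrupted) at 10^5/ml pretreated 30 min at 37°C with 10 μM test compound or 0.1% DMSO, then invaded 30 min. Formaldehyde-fixed, Triton-permeabilized, stained for TgAldolase and Irga6 (mAb 10D7). Irga6-positive vacuoles scored visually; intensity quantified over parasite/PVM region.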

[9] = test system: RAW264.7 macrophages; assay: LDH release cytotoxicity; type: cell-based, mouse; conditions: 4 h incubation, 20 μM
[10] = test system: PDGFRβ; conditions: 0.1 μM; ref GSK PKIS profiling (Figure S5); cited from earlier work
[11] = test system: MELK; conditions: 1 μM; ref GSK PKIS profiling (Table S1); cited from earlier work
[12] = test system: PDGFRα; conditions: 0.1 μM; ref GSK PKIS profiling (Figure S5); cited from earlier work
[13] = test system: CDK3/cyclinE; conditions: 1 μM; ref GSK PKIS profiling (Table S1); cited from earlier work
[14] = test system: CDK2; conditions: 0.1 μM; ref GSK PKIS profiling (Figure S5); cited from earlier work
[15] = test system: TBK1; conditions: 1 μM; ref GSK PKIS profiling (Table S1); cited from earlier work
[16] = IC50 μM FL-8, substrate peptide FL-8, same assay conditions as primary screen
[17] = IC50 μM FL-E, substrate peptide FL-E, same assay conditions as primary screen

Chain of ROP18 (Q2PAY2 98-554): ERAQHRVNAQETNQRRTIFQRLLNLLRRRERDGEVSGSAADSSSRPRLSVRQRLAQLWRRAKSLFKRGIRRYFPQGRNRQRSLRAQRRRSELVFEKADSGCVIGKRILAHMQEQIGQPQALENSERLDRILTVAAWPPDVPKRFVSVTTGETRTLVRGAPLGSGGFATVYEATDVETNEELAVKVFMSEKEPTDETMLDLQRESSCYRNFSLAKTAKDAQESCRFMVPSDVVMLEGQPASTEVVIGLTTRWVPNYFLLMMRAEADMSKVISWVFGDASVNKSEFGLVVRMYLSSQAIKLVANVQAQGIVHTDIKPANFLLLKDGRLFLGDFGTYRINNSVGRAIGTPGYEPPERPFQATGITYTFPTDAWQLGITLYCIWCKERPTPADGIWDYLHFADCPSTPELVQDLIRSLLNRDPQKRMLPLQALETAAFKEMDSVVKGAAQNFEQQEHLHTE

COc1ccc(NC(=O)Nc2nc(SCC(=O)C(C)(C)C)ns2)cc1 [Compound 11, 1-[3-(3,3-dimethyl-2-oxo-butyl)sulfanyl-1,2,4-thiadiazol-5-yl]-3-(4-methoxyphenyl)urea]
IC50 [1, 16]: > 10 µM
IC50 [1, 17]: 6.44 µM

CS(=O)(=O)Cc1ccc(Nc2nccc(-c3c(-c4cccc(NC(=O)C5CCCCC5)c4)nn4ncccc34)n2)cc1 [Compound 9, <I>N</I>-[3-[3-[2-[4-(methylsulfonylmethyl)anilino]pyrimidin-4-yl]pyrazolo[1,5-b]pyridazin-2-yl]phenyl]cyclohexanecarboxamide]
IC50 [1, 16]: > 10 µM
IC50 [1, 17]: > 10 µM

NS(=O)(=O)c1ccc(N/C=C2\C(=O)Nc3ccc4ncsc4c32)cc1 [Compound 1, 4-[(7-hydroxy-6H-pyrrolo[2,3-g][1,3]benzothiazol-8-yl)methyleneamino]benzenesulfonamide]
IC50 [1, 16]: 1.21 µM
IC50 [1, 17]: 2.48 µM

NS(=O)(=O)CCc1cccc(Nc2nccc(-c3c(-c4cccc(NC(=O)c5c(F)cccc5F)c4)nn4ccccc34)n2)c1 [Compound 8, 2,6-difluoro-<I>N</I>-[3-[3-[2-[3-(2-sulfamoylethyl)anilino]pyrimidin-4-yl]pyrazolo[1,5-a]pyridin-2-yl]phenyl]benzamide]
IC50 [1, 16]: 0.63 µM
IC50 [1, 17]: 0.94 µM

CC(C)(CO)CNC(=O)c1ccc2c(c1)C(=NNc1ccc(S(N)(=O)=O)cc1)C(=O)N2 [Compound 3, 2-hydroxy-N-(3-hydroxy-2,2-dimethyl-propyl)-3-(4-sulfamoylphenyl)azo-1H-indole-5-carboxamide]
IC50 [1, 16]: 0.65 µM
IC50 [1, 17]: 0.19 µM

CS(=O)(=O)Cc1ccc(Nc2nccc(-c3c(-c4cccc(NC(=O)c5c(F)cccc5F)c4)nn4ccccc34)n2)cc1 [Compound 10, 2,6-difluoro-<I>N</I>-[3-[3-[2-[4-(methylsulfonylmethyl)anilino]pyrimidin-4-yl]pyrazolo[1,5-a]pyridin-2-yl]phenyl]benzamide]
inhibition of 3D7 strain [2]: 99%
inhibition of Dd2 strain [3]: 75%
IC50 [1, 16]: 2.83 µM
IC50 [1, 17]: 1 µM
EC50 [4]: 1.3 µM
growth inhibition of HepG2 cells [5]: 78%
morphological damage to the host cells [6]: rapid morphological damage

C[C@]12O[C@H](C[C@]1(O)CO)n1c3ccccc3c3c4c(c5c6ccccc6n2c5c31)CNC4=O [Compound 14, (5S,6S,8R)-6-hydroxy-6-(hydroxymethyl)-5-methyl-5,6,7,8,14,15-hexahydro-13H-16-oxa-4b,8a,14-triaza-5,8-methanodibenzo[b,h]cycloocta[jkl]cyclopenta[e]-as-indacen-13-one, reference compound]
IC50 [1]: 0.16 µM

Oc1nccc2nc(NC3CCNC3)nc(Nc3cc(Cl)cc(Cl)c3)c12 (stereo not shown) [Compound 6, 4-(3,5-dichloroanilino)-2-(pyrrolidin-3-ylamino)pyrido[4,3-d]pyrimidin-5-ol]
IC50 [1, 16]: > 10 µM
IC50 [1, 17]: 7.49 µM

O=c1[nH]ccc2nc(NC3CCCNC3)nc(Nc3ccc(S(=O)(=O)N4CCOCC4)cc3)c12 (stereo not shown) [Compound 7, 4-(4-morpholinosulfonylanilino)-2-(3-piperidylamino)pyrido[4,3-d]pyrimidin-5-ol]
inhibition of P. falciparum growth [7]: > 95%
Ki [1]: 270 nM
IC50 [1, 16]: 0.4 µM
IC50 [1, 17]: 0.18 µM
EC50 [4]: 14.2 µM
growth inhibition of HepG2 cells [5]: 13%
proportion of Irga6 positive vacuoles, visual scoring, wild type parasites ([8]; wild type (RH), IFN-γ-activated RAW macrophages, vs DMSO vehicle): did not result in a significant increase
amount of Irga6 recruitment, quantitative immunofluorescence, wild type parasites ([8]; wild type (RH), vs DMSO vehicle): no significant increase
proportion of Irga6 positive vacuoles, visual scoring, Δrop18 parasites ([8]; vs DMSO vehicle): caused a reduction
amount of Irga6 recruitment, quantitative immunofluorescence, Δrop18 parasites [8]: significantly lower
increase in LDH release [9]: 12%

CC(C)COC(=O)c1ccc2c(c1)/C(=C/Nc1ccc(S(N)(=O)=O)cc1)C(=O)N2 [Compound 2, isobutyl 2-hydroxy-3-[(4-sulfamoylphenyl)iminomethyl]-1H-indole-5-carboxylate]
inhibition of PDGFRβ [10]: > 50%
inhibition of MELK [11]: > 90%
inhibition of PDGFRα [12]: > 50%
Ki [1]: 130 nM
IC50 [1, 16]: 0.51 µM
IC50 [1, 17]: 0.29 µM
EC50 [4]: 7.4 µM
inhibition of CDK3/cyclinE [13]: > 90%
inhibition of CDK2 [14]: > 50%
inhibition of TBK1 [15]: > 90%
proportion of Irga6 positive vacuoles, visual scoring, Δrop18 parasites ([8]; vs DMSO vehicle): did not lead to a significant increase or decrease
amount of Irga6 recruitment, quantitative immunofluorescence, Δrop18 parasites [8]: did not lead to a significant increase or decrease

Cc1cccc(Nc2nc(NC3CCCCC3N)ncc2C(N)=O)c1 (stereo not shown) [Compound 13, 2-[(2-aminocyclohexyl)amino]-4-(3-methylanilino)pyrimidine-5-carboxamide]
IC50 [1, 16]: > 10 µM
IC50 [1, 17]: 6.66 µM

NS(=O)(=O)c1ccc(NN=C2C(=O)Nc3ccc(C(=O)NCc4ccncc4)cc32)cc1 [Compound 4, 2-hydroxy-N-(4-pyridylmethyl)-3-(4-sulfamoylphenyl)azo-1H-indole-5-carboxamide]
IC50 [1, 16]: > 10 µM
IC50 [1, 17]: 2.66 µM

O=S1(=O)CCc2ccc(Nc3nc(NC4CCNC4)nc4ccnc(O)c34)cc21 (stereo not shown) [Compound 5, 4-[(1,1-dioxo-2,3-dihydrobenzothiophen-6-yl)amino]-2-(pyrrolidin-3-ylamino)pyrido[4,3-d]pyrimidin-5-ol]
IC50 [1, 16]: > 10 µM
IC50 [1, 17]: 4.02 µM
